Results taken from ChEMBL document CHEMBL5634162, “Cyclohexylalanine-Containing α-Helical Amphipathic Peptide Targets Cardiolipin, Rescuing Mitochondrial Dysfunction in Kidney Injury” (J Med Chem, 2024).
Activity calls are given as the source filed them. The rule behind the calls is not given here. Where a SMILES comes first, the peptide text is derived from it. Bridges are numbered along the chain shown (N, C = ends). Roman numbers before positions name the chains, in order. [ ]: non-standard residue; d: D form. The star is where a group is joined. 5TAMRA = CN(C)c1ccc2c(c1)Oc1cc(N(C)C)ccc1C21OC(=O)c2cc(C(=O)*)ccc21; Cha = N[C@@H](CC1CCCCC1)C(=O)O

Legend:
[1] = system: Epithelial cell; assay: Reversal of H2O2-induced mitochondrial dysfunction in human tubular epithelial cells assessed as increase in glycolytic PER level measured for 40 to 60 mins by Seahorse assay; format: functional, cell-based; details: dose 10-50 nM, time 40-60 min
Procedure, shortened: (§1)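 hTECs were exposed to H2O2 with peptide at 10 or 50 nM (n = 6 per group), then run on a Seahorse XFe96. OCR was read after sequential 2 μM oligomycin, 1 μM FCCP, and 0.5 μM rotenone/antimycin A. ECAR was read after 10 mM glucose, 1 μM oligomycin and 50 mM 2-DG. Glycolytic proton efflux rate was taken as glycoATP production rate.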

[2] = system: Epithelial cell; assay: Reversal of H2O2-induced mitochondrial dysfunction in human tubular epithelial cells assessed as increase in ECAR level measured for 40 to 60 mins by Seahorse assay; format: functional, cell-based; details: dose 10-50 nM, time 40-60 min; procedure, shortened: as §1
[3] = system: Lipid bilayer; assay: Binding affinity to cardiolipin-rich POPC/POPE by SPR analysis
[4] = system: Mus musculus; assay: Protection against colistin-induced nephrotoxicity in C57BL/6 mouse model assessed as reduction in blood creatinine level at 1 mg/kg, ip administered once every other day measured upto 7 days; format: functional, organism-based; details: time <= 7.0 day
Procedure, shortened: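 Male C57BL/6 mice, 7 weeks: colistin 20 mg/kg sc daily for 7 days, peptide 1 mg/kg ip every other day, n = 5 per group. BUN by autoanalyzer and creatinine by modified Jaffe reaction after 7 days; mean ± SEM.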

[5] = system: HeLa; assay: Inhibition of H2O2-induced intracellular ROS level in human HeLa cells at EC50 incubated for […] followed by H2O2 addition measured for 10 mins by H2DCFDA probe based analysis; format: functional, cell-based; details: time 220.0 min
[6] = system: Mus musculus; assay: Protection against […] C57BL/6 mouse model assessed as increase in SOD-1 mRNA level at 1 mg/kg, ip administered thrice a week prior to induction of bilateral ischemia-reperfusion injury measured after 6 days by qPCR analysis; format: functional, organism-based; details: time 6.0 day
[7] = Drug localization in H2O2-damaged mitochondria of human tubular epithelial cells pretreated for 3 hrs followed by H2O2 addition measured after 30 mins by fluorescence based analysis; format: ADME; details: epithelial cell, time 3.5 hrs
[8] = system: Mus musculus; assay: Protection against […] C57BL/6 mouse model assessed as increase in SOD-1 level at 1 mg/kg, ip administered thrice a week prior to induction of bilateral ischemia-reperfusion injury measured after 6 days by IHC analysis; format: functional, organism-based; details: time 6.0 day
[9] = system: Mus musculus; assay: Protection against […] C57BL/6 mouse model assessed as decrease in NGAL level at 1 mg/kg, ip administered thrice a week prior to induction of bilateral ischemia-reperfusion injury measured after 6 days by IHC analysis; format: functional, organism-based; details: time 6.0 day
[10] = system: Mus musculus; assay: Protection against […] C57BL/6 mouse model assessed as increase in ATP6 mRNA level at 1 mg/kg, ip administered thrice a week prior to induction of bilateral ischemia-reperfusion injury measured after 6 days by qPCR analysis; format: functional, organism-based; details: time 6.0 day
[11] = Drug uptake in CCCP-damaged mitochondria of human HeLa cells at 100 nM incubated for 3 hrs by MitoTracker probe based assay; format: ADME; details: 0.1 µM
Procedure, shortened: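 HeLa cells given TAMRA-labelled peptide 100 nM for 3 h with MitoTracker staining; mitochondria damaged with 20 μM CCCP (30 min) or by CCCP during time-lapse confocal imaging. Red/green Pearson r calculated.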

[12] = system: Mus musculus; assay: Protection against colistin-induced nephrotoxicity in C57BL/6 mouse model assessed as reduction in NGAL level at 1 mg/kg, ip administered once every other day measured after 7 days by IHC analysis; format: functional, organism-based; details: time 7.0 day
Procedure, shortened: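 Male C57BL/6 mice, 7 weeks: colistin 20 mg/kg sc daily for 7 days, peptide 1 mg/kg ip once every other day, n = 5 per group. Day-7 kidney sections, citrate antigen retrieval, immunohistochemistry with HRP polymer secondary and hematoxylin counterstain; PAS and Masson's trichrome for damage.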

[13] = system: Epithelial cell; assay: Reversal of H2O2-induced p16 mRNA level in human tubular epithelial cells at 10 to 100 nM by qPCR analysis; format: functional, cell-based; details: dose 10-100 nM
[14] = system: Epithelial cell; assay: Induction of H2O2-reduced mitochondrial membrane potential in human tubular epithelial cells at 20 to 60 nM pretreated for 3 hrs followed by H2O2 addition measured after 30 mins by fluorescence based analysis; format: functional; details: dose 20-60 nM
Procedure, shortened: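 hTECs given peptide 3 h then H2O2 1 mM for 30 min; TMRE 600 nM for 15 min, washed, HBSS, plate reader at 37 °C (Ex/Em 525/575 nm).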

[15] = system: Mus musculus; assay: Protection against […] C57BL/6 mouse model assessed as reduction in serum BUN level at 1 mg/kg, ip administered thrice a week prior to induction of bilateral ischemia-reperfusion injury measured after 6 days; format: functional, organism-based; details: time 6.0 day
[16] = Drug localization in mitochondria of human HeLa cells at EC50 incubated for 3 hrs by fluorescence based assay; format: ADME
[17] = system: Mus musculus; assay: Protection against colistin-induced nephrotoxicity in C57BL/6 mouse model assessed as reduction in renal fibrosis at 1 mg/kg, ip administered once every other day measured after 7 days by […] analysis; format: functional, organism-based; details: time 7.0 day
Procedure, shortened: (§2)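 Seven-week-old male C57BL/6 mice got colistin 20 mg/kg SC daily for 7 days plus peptide 1 mg/kg intraperitoneally every other day; groups of n = 5 (control, colistin, colistin + peptide). Kidneys were taken at day 7. Cytochrome C was detected by immunohistochemistry (citrate antigen retrieval, HRP-polymer detection, hematoxylin counterstain). Sections were also stained with PAS and Masson's trichrome to score histologic damage and fibrosis.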

[18] = system: Mus musculus; assay: Protection against colistin-induced nephrotoxicity in C57BL/6 mouse model assessed as reduction in tubular dilation at 1 mg/kg, ip administered once every other day measured after 7 days by […] analysis; format: functional, organism-based; details: time 7.0 day; procedure, shortened: as §2

Structure (SMILES): CC(=O)N[C@@H](CC1CCCCC1)C(=O)N[C@H]1CSSC[C@@H](C(=O)N[C@@H](CCCNC(=N)N)C(N)=O)NC(=O)[C@H](CC2CCCCC2)NC(=O)[C@H](CCCNC(=N)N)NC(=O)[C@H](CCCNC(=N)N)NC(=O)[C@H](CC2CCCCC2)NC(=O)[C@H](CC(C)C)NC(=O)[C@H](CCCNC(=N)N)NC(=O)[C@@H](NC(=O)[C@H](CC2CCCCC2)NC(=O)c2ccc3c(c2)C(=O)OC32c3ccc(N(C)C)cc3Oc3cc(N(C)C)ccc32)CSSC[C@@H](C(=O)N[C@@H](CCCNC(=N)N)C(N)=O)NC(=O)[C@H](CC2CCCCC2)NC(=O)[C@H](CCCNC(=N)N)NC(=O)[C@H](CCCNC(=N)N)NC(=O)[C@H](CC2CCCCC2)NC(=O)[C@H](CC(C)C)NC(=O)[C@H](CCCNC(=N)N)NC1=O (I: Ac-[Cha]CRL[Cha]RR[Cha]CR-NH2 / II: 5TAMRA-[Cha]CRL[Cha]RR[Cha]CR-NH2; disulfide I:2-II:9, I:9-II:2)
- Activity [1]: Dose-Dependent Effect
- Activity [2]: Dose-Dependent Effect
- Activity [3]: Active
- Activity [4]: Active
- inhibition [5]: Active
- Activity [6]: Active
- Drug uptake [7]: Active
- Activity [8]: Active
- Activity [9]: Active
- Activity [10]: Active
- Drug uptake [11]: Active
- Activity [12]: Active
- Activity [13]: Active
- Activity [14]: Active
- Activity [15]: Active
- Drug uptake [16]: 53%
- Activity [17]: Active
- Activity [18]: Active
